From ChEMBL document CHEMBL1153030, “Synthesis, structural characterisation and biological evaluation of fluorinated analogues of resveratrol” (Bioorg Med Chem, 2009) come the findings set out here.

In data set [1] the test system is HT-144. Put plainly: Antiproliferative activity against human HT144 cells after 5 days by acid phosphatase assay. It is filed as functional, cell-based. The note with it: HT-144, 120 h. A digest of the protocol:
(§1)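 Cell lines DLKP, DLKP-A and HT-144, seeded at 1 × 10³ cells/well (DLKP and DLKP-A) or 3 × 10³ cells/well (HT-144, higher density needed for cell-contact-dependent growth). 5 day drug exposure. Compounds tested alone and in combination with the P-gp/MRP1 substrate epirubicin. Read-out is cell proliferation (%) relative to untreated control.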

Data set [2] deals with HT-144. Put plainly: Antiproliferative activity against human HT144 cells assessed as cell proliferation at 20 uM after 5 days by acid phosphatase assay. It is filed as functional. As to conditions: HT-144, 120 h, read-out: Activity. The procedure, abridged:
as §1

Data set [3] is described as follows: Antiproliferative activity against MRP1-expressing human DLKP cells after 5 days by acid phosphatase assay. It is filed as functional, cell-based. The note with it: 120 h. The procedure, abridged: as §1
A short description of data set [4]: Antiproliferative activity against MRP1-expressing human DLKP cells assessed as cell proliferation at 10 uM after 5 days by acid phosphatase assay. As to conditions: 120 h, read-out: Activity. It is filed as functional. The procedure, abridged:
as §1

Data set [5] can be described thus: Antiproliferative activity against P-gp expressing human DLKP-A cells after 5 days by acid phosphatase assay. As to conditions: 120 h. It is filed as functional, cell-based. A digest of the protocol: as §1
The nature of data set [6]: Antiproliferative activity against P-gp expressing human DLKP-A cells assessed as cell proliferation at 10 uM after 5 days by acid phosphatase assay. In kind it is functional. The note with it: for growth at 10 µM: Homo sapiens, DLKP-A, 120 h, read-out: Activity. The procedure, abridged:
as §1

Data set [7] can be described thus: Antiproliferative activity against P-gp expressing human DLKP-A cells assessed as cell proliferation at 5 uM after 5 days by acid phosphatase assay. In kind it is functional. As to conditions: 120 h, read-out: Activity. The procedure, abridged:
as §1

Data set [8] is described as follows: Antiproliferative activity against MRP1-expressing human DLKP cells assessed as cell proliferation at 5 uM after 5 days by acid phosphatase assay. It is filed as functional. As to conditions: 120 h, read-out: Activity. The procedure, abridged:
as §1

Data set [9] is described as follows: Solubility of the compound in cell media. The note with it: cell culture media.
Data set [10] in a line: Solubility in DMSO-containing medium. In kind it is physicochemical. The procedure, abridged:
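Compounds were solubilised in a minimum amount of DMSO, then solubility was tested in culture media. A minimum concentration of 0.5 mg/ml in media was required before biological evaluation.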

Another data set deals with NCI-H460. Description: Antiproliferative activity against human NCI-H460 cells assessed as cell growth at 100 uM after 48 hrs by alamar blue assay. In kind it is functional. As to conditions: NCI-H460, 48 h, read-out: Activity. The procedure, abridged: (§2)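 DTP three cell line one-dose prescreen: MCF7 (breast), NCI-H460 (lung), SF-268 (CNS). Cells inoculated and preincubated in microtiter plate, then single concentration of test agent added, 48 h incubation. Alamar blue endpoint. Growth expressed as percent of untreated control cells.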

For another data set, the system named is MCF7. Description: Antiproliferative activity against human MCF7 cells assessed as cell growth at 100 uM after 48 hrs by alamar blue assay. In kind it is functional. As to conditions: MCF7, 48 h, read-out: Activity. A digest of the protocol:
as §2

A further data set deals with SF-268. Put plainly: Antiproliferative activity against human SF268 cells assessed as cell growth at 100 uM after 48 hrs by alamar blue assay. The note with it: SF-268, 48 h, read-out: Activity. In kind it is functional. The procedure, abridged:
as §2

Data set [11] in a line: Aqueous solubility of the compound. In kind it is physicochemical. The note with it: buffer.
In data set [12] the test system is HT-144. Put plainly: Antiproliferative activity against human HT144 cells assessed as cell proliferation at 0.005 uM after 5 days by acid phosphatase assay. It is filed as functional. As to conditions: HT-144, 120 h, read-out: Activity. A digest of the protocol: as §1
Data set [13] is described as follows: Antiproliferative activity against MRP1-expressing human DLKP cells assessed as cell proliferation at 0.01 uM after 5 days by acid phosphatase assay. In kind it is functional. As to conditions: 120 h, read-out: Activity. A digest of the protocol:
as §1

Data set [14] in a line: Antiproliferative activity against P-gp expressing human DLKP-A cells assessed as cell proliferation at 1.5 uM after 5 days by acid phosphatase assay. In kind it is functional. The note with it: 120 h, read-out: Activity. A digest of the protocol:
as §1

In another data set the test system is HL-60(TB). Put plainly: Anticancer activity against human HL-60(TB) cells. It is filed as functional, cell-based. A digest of the protocol: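 Tested in the DTP 60 human tumour cell line panel, which covers leukaemia, lung, colon, CNS, melanoma, ovarian, renal, prostate and breast lines. GI50, IC50, LC50 and TGI were calculated for each cell line.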
Another data set concerns SK-OV-3. Put plainly: Anticancer activity against human SKOV3 cells. It is filed as functional, cell-based. A digest of the protocol: (§3)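 NCI 60 human tumour cell line panel; GI50, IC50, LC50 and TGI values calculated for each cell line.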
A further data set deals with T47D. Description: Anticancer activity against human T47D cells. In kind it is functional, cell-based. A digest of the protocol:
as §3

Another data set deals with SNB-75. Description: Anticancer activity against human SNB75 cells. In kind it is functional, cell-based. A digest of the protocol: as §3
The subject of the next data set is SK-MEL-28. Description: Anticancer activity against human SK-MEL-28 cells. In kind it is functional, cell-based. A digest of the protocol: as §3
For a further data set, the system named is RXF 393. Put plainly: Anticancer activity against human RXF393 cells. It is filed as functional, cell-based. A digest of the protocol:
as §3

In a further data set the test system is EKVX. Description: Anticancer activity against human EKVX cells. In kind it is functional, cell-based. A digest of the protocol: as §3
Another data set concerns DU-145. Put plainly: Anticancer activity against human DU145 cells. In kind it is functional, cell-based. A digest of the protocol: as §3
For the next data set, the system named is HT-29. Description: Anticancer activity against human HT-29 cells. It is filed as functional, cell-based. A digest of the protocol:
as §3

As to `Oc1ccc(/C=C/c2cc(O)cc(O)c2)cc1` [RESVERATROL], the IC50 with HT-144 [1] stood at 40 µM; in data set [3], 10 µM; in data set [5] it was 15 µM. Moreover, the growth at 20 µM in the data set on HT-144 [2] stood at 100%. In addition, the growth at 10 µM in [4] was found to be 38%; in data set [6], 67%. For the same compound, the Activity in [6] came to 66%.

`CC(=O)Oc1cc(/C=C/c2ccc(F)cc2)cc(OC(C)=O)c1`: the results for the growth at 5 µM in data set [7] and in data set [8] were 89% and 100%, respectively. The concentration for half-maximal inhibition (IC50) in the data set on HT-144 [1] was determined as 56 µM; in data set [3], 25 µM; in data set [5], 19 µM. Besides, the growth at 20 µM in the data set on HT-144 [2] is 100%. Also, the solubility entry in [9] and in data set [10] was “Soluble” throughout.

With `O=C(Nc1cc(/C=C/c2ccc(F)cc2)cc(NC(=O)C(F)(F)F)c1)C(F)(F)F`, the IC50 amounted to 28 µM in data set [3] and 20 µM in [5]. The growth at 10 µM in [4] worked out at 95%; in [6], 84%. For the same compound, the solubility result in data set [9] and in [10] was “Soluble” each time.

In the case of `COc1cc(/C=C/c2ccc(F)cc2)cc(OC)c1`, the growth at 100 µM is 60% in the data set with NCI-H460, 67% in the data set on MCF7 and 105% in the data set on SF-268.

As to `Fc1ccc(/C=C/c2cc(F)cc(F)c2)cc1`, the growth at 100 µM in the data set with NCI-H460 came out at 101%; with MCF7, 82%; in the data set with SF-268, 111%.

Take `COc1ccc(/C=C/c2cc(F)cc(F)c2)cc1`: the growth at 100 µM in the data set on NCI-H460 worked out at 105%; in the data set on MCF7 it was 84%; in the data set with SF-268 it was 111%.

On to `NCC(=O)Nc1ccc(/C=C/c2cc(F)cc(F)c2)cc1.O=C(O)C(F)(F)F`, for which the solubility entry in [10] and in data set [11] was “Soluble” in each case.

Take `Nc1cc(N)cc(/C=C/c2ccc(F)cc2)c1`: the IC50 in data set [3] and in [5] was greater than 50 µM in each case. The growth at 10 µM in data set [4] turned out to be 87%; in [6] it was 98%. The solubility entry in data set [9] and in data set [10] was “Soluble” throughout.

`CC(=O)Nc1ccc(/C=C/c2cc(F)cc(F)c2)cc1` registered a 50% inhibitory concentration (IC50) in data set [3] of 39 µM. The growth at 10 µM in data set [4] was found to be 75%; in [6], 78%. Moreover, the solubility result in data set [9] and in [10] was “Soluble” each time.

In the case of `Oc1ccc(/C=C/c2cc(F)cc(F)c2)cc1`, the results for the growth at 5 µM in data set [7] and in [8] were 85% and 74%, respectively. Moreover, the IC50 with HT-144 [1] was determined as 59 µM; in [3] it was 6 µM; in [5] it was 14 µM. In addition, in the data set with HT-144 [2], the growth at 20 µM was found to be 105%. For the same compound, the solubility result in [9] and in data set [10] was “Soluble” throughout.

In the case of `COc1cccc2c1C(=O)c1c(O)c3c(c(O)c1C2=O)C[C@@](O)(C(=O)CO)C[C@@H]3O[C@H]1C[C@H](N)[C@@H](O)[C@H](C)O1` [EPIRUBICIN], the growth at 0.005 µM in the data set with HT-144 [12] turned out to be 91%. Besides, the growth at 0.01 µM in data set [13] was determined as 64%. Also, in [14], the growth at 1.5 µM is 66%.

With `CC(=O)Oc1cc(O)cc(/C=C/c2ccc(F)cc2)c1`, the growth at 5 µM came out at 90% in [7] and 98% in data set [8]. In addition, the IC50 in the data set on HT-144 [1] came to 54 µM; in [3] it was 21 µM; in [5], 21 µM. In the data set on HT-144 [2], the growth at 20 µM is 110%. The solubility entry in data set [9] and in [10] was “Soluble” each time.

On to `CC(=O)Nc1cc(/C=C/c2ccc(F)cc2)cc(NC(C)=O)c1`, for which the IC50 in data set [3] was 50 µM; in data set [5], greater than 50 µM. Besides, the growth at 10 µM in data set [4] was found to be 94%; in data set [6] it was 96%. Besides, the solubility entry in data set [9] and in [10] was “Soluble” each time.

As for `CC(=O)Oc1ccc(/C=C/c2cc(F)cc(F)c2)cc1`, the results for the growth at 100 µM in the data set on NCI-H460, in the data set with MCF7 and in the data set on SF-268 were 7%, 22% and 1%, respectively. For the same compound, the GI50 in the data set with HL-60(TB) is 117 µM; in the data set on SK-OV-3, 96.5 µM; with T47D it was 128 µM; with SNB-75, 90.9 µM; in the data set with SK-MEL-28 it was 83.1 µM; in the data set with RXF 393, 202 µM. Also, the GI50 is 117 µM in the data set on EKVX, 128 µM in the data set with DU-145 and 80.6 µM with HT-29. Moreover, the IC50 in the data set on HL-60(TB) came to 54.6 µM; in the data set with HT-144 [1], 36 µM; in the data set with SK-OV-3 it was 83.1 µM; in the data set with T47D, 79.8 µM; in the data set on SNB-75, 60.3 µM; in [3] it was 7 µM. In addition, the IC50 with SK-MEL-28 is 70.1 µM; with RXF 393, 75.9 µM; in data set [5], 10 µM; in the data set with EKVX, 78.7 µM; with DU-145 it was 100 µM; in the data set on HT-29, 73.7 µM. For the same compound, the values for the growth at 5 µM in data set [7] and in data set [8] were 50% and 52%, respectively. Besides, in the data set on HT-144 [2], the growth at 20 µM is 85%. Moreover, the solubility result in data set [9] and in data set [10] was “Soluble” each time.
